In ChEMBL document CHEMBL3132746, “Development of CBAP-BPyne, a probe for γ-secretase and presenilinase” (Medchemcomm, 2014) one finds Activity, inhibition and IC50 data, which are given here for three molecules.

Each structure is given as a SMILES string. Active and inactive are the calls of the source. The rule behind the calls is not given here.

Experiment [1] concerns HeLa. The experiment is described as follows: Binding affinity to Signal peptide peptidase in human HeLa cell membrane by photolabelling assay. The experiment is classed as cell membranes. The method, boiled down:
(§1)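 Photolabelling: 600 µg HeLa cell membrane diluted in PBS, preincubated with 2 µM CBAP or vehicle for 15 min at 37 °C. Then 20 nM probe for 1 h at 37 °C and UV irradiation (350 nm) for 45 min. Membranes pelleted and clicked to biotin azide (1 h, RT). Streptavidin pull-down overnight at 4 °C, biotin elution, Western blot with the relevant subunit antibody.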

For experiment [2], the target named is Presenilin-1 (Homo sapiens) (UniProt P49768). The experiment is described as follows: Inhibition of PS1 PSase activity in human HeLa cells assessed as accumulation of full length protein at 1 to 10 uM after 4 days by Western blot analysis. The experiment is classed as cell-based. The method, boiled down:
(§2)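 HeLa cells treated 4 days at 1, 3 or 10 µM, with DMSO vehicle as control. Lysis in RIPA buffer; 15 µg lysate run on 12% Bis-Tris gel in MES buffer. Western blot with anti PS1-NTF antibody, scoring full-length PS1 and PS1-NTF bands.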

For experiment [3] the target is unchanged. As to the kind of experiment: Inhibition of PS1 PSase activity in human HeLa cells assessed as complete depletion of PS1-NTF protein at 1 to 10 uM after 4 days by Western blot analysis relative to control. The experiment is classed as cell-based. The gist of the method:
as §2

For experiment [4], the target named is Gamma-secretase subunit PEN-2 (Homo sapiens) (UniProt Q9NZ42). As to the kind of experiment: Binding affinity to Pen-2 in human HeLa cell membrane by photolabelling assay. The experiment is classed as cell membranes. The method, boiled down:
as §1

Experiment [5] addresses Presenilin-1 (Homo sapiens) (UniProt P49768). As to the kind of experiment: Binding affinity to PS1-NTF in human HeLa cell membrane by photolabelling assay. The experiment is classed as cell membranes. The method, boiled down: as §1
The target in experiment [6] is Gamma-secretase. The experiment is described as follows: Inhibition of gamma-secretase (unknown origin) using Notch1 substrate assessed as Notch1-NICD production. The experiment is classed as protein-complex assay, Homo sapiens.
In experiment [7] the target is Presenilin-1 (Homo sapiens) (UniProt P49768). As to the kind of experiment: Binding affinity to PS1-CTF in human HeLa cell membrane by photolabelling assay. The experiment is classed as cell membranes. The method, boiled down: as §1
Experiment [8] has as its target Gamma-secretase. The experiment is described as follows: Inhibition of gamma-secretase (unknown origin) expressed in CHO cells transfected with APP assessed as amyloid-beta42 production by cell based assay. More on the design: species or system Homo sapiens.
Experiment [9] addresses Gamma-secretase. The experiment is described as follows: Inhibition of gamma-secretase (unknown origin) using APP substrate assessed as amyloid-beta40 production. The experiment is classed as protein-complex assay, Homo sapiens.
Experiment [10] deals with HeLa. As to the kind of experiment: Binding affinity to Aph-1 in human HeLa cell membrane by photolabelling assay. The experiment is classed as cell membranes. The method, boiled down: as §1
The next experiment concerns the target Nicastrin (Homo sapiens) (UniProt Q92542). The experiment is described as follows: Binding affinity to nicastrin in human HeLa cell membrane by photolabelling assay. The experiment is classed as cell membranes. The gist of the method: as §1

Sequence of Nicastrin (Homo sapiens) (Q92542 whole entry): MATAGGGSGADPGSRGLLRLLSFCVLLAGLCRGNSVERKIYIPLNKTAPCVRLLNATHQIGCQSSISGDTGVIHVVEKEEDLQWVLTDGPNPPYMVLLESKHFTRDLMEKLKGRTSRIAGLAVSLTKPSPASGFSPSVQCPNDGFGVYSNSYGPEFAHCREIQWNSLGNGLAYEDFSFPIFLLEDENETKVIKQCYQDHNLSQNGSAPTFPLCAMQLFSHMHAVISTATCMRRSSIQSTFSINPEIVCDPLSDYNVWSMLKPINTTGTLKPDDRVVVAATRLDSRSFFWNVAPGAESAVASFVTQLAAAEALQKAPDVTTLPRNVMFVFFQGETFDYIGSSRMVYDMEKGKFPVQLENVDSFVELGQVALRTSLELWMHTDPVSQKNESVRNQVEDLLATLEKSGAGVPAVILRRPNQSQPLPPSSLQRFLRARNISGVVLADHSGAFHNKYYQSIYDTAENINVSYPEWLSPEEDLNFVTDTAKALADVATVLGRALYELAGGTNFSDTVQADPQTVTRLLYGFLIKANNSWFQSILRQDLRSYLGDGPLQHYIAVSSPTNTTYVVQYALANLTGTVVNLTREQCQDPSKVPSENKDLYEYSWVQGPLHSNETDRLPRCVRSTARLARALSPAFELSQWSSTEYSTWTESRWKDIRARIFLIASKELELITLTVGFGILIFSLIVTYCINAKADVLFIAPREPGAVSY
Sequence of Gamma-secretase subunit PEN-2 (Homo sapiens) (Q9NZ42 whole entry): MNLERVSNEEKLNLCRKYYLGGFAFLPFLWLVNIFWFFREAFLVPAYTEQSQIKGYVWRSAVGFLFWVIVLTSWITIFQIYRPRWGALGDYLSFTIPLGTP

Consider `C[C@H](NC(=O)[C@H](Cc1ccccc1)C[C@@H](O)[C@H](Cc1ccccc1)NC(=O)OC(C)(C)C)C(=O)N[C@@H]1N=C(C2CCCCC2)c2ccccc2NC1=O`, for which the outcome (with HeLa [1]; in experiment [5]) was Active. Further, the inhibition entry in experiment [2] and in [3] was “Active” each time. The result (in [4]; in experiment [7]; in the experiment on HeLa [10]; on Nicastrin (Homo sapiens)) was inactive. The IC50 on Gamma-secretase [6] is 0.56 nM; on Gamma-secretase [8], 28 nM; on Gamma-secretase [9], 0.7 nM.

`C#CCOc1ccc(C(=O)c2ccc(C(=O)N[C@@H](Cc3ccccc3)[C@H](O)C[C@@H](Cc3ccccc3)C(=O)N[C@@H](C)C(=O)N[C@@H]3N=C(C4CCCCC4)c4ccccc4NC3=O)cc2)cc1`: the result (with HeLa [1]; in experiment [5]) was Active. The inhibition result in experiment [2] was “Active”. The result (in [4]; in experiment [7]; in the experiment with HeLa [10]; on Nicastrin (Homo sapiens)) was inactive. Moreover, the IC50 on Gamma-secretase [6] was 1 nM; on Gamma-secretase [8], 20 nM; at Gamma-secretase [9] it was 0.91 nM.

Consider `CC(C)C[C@H](NC(=O)[C@H](Cc1ccccc1)C[C@@H](O)[C@H](Cc1ccccc1)NC(=O)OC(C)(C)C)C(=O)N[C@@H](Cc1ccccc1)C(N)=O`, for which, in [2], the inhibition entry is “inactive”.
